This note sets out measurements from ChEMBL document CHEMBL3217744, “Non-iminosugar glucocerebrosidase small molecule chaperones” (Medchemcomm, 2012).

Data set [1] concerns the target T1, Lysosomal acid glucosylceramidase (Homo sapiens, UniProt P04062, N409S). The data set can be described thus: (§1) Inhibition of glucocerebrosidase N370S mutant in spleen homogenates of patient with Gaucher disease using resorufin-beta-D-glucopyranoside as substrate after 20 mins fluorescence assay. The class given is tissue-based.
For data set [2], the system named is T2, Lysosomal acid glucosylceramidase (Homo sapiens), P04062 [N409S].
T2 sequence (whole entry): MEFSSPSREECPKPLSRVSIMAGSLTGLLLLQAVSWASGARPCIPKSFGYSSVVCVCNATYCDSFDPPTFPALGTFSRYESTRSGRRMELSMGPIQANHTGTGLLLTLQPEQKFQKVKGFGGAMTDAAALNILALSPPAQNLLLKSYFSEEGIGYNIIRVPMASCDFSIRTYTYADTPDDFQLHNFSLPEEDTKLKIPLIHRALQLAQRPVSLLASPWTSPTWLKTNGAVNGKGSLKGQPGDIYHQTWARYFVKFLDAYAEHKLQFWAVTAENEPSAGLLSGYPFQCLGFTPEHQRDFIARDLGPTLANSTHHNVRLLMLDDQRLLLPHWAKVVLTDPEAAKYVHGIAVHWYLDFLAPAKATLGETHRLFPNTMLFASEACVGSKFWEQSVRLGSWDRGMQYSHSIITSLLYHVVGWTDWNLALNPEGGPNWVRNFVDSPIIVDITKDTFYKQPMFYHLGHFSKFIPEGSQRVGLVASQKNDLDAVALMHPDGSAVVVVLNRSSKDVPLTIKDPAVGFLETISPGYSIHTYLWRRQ
The description is as §1. The class given is tissue-based.

For data set [3], the target named is Somatostatin receptor type 4 (Homo sapiens, UniProt P31391). The data set can be described thus: Binding affinity to human SST4 receptor.
Data set [4] concerns T2, Lysosomal acid glucosylceramidase (Homo sapiens), P04062 [N409S]. The data set can be described thus: Induction of glucocerebrosidase N370S mutant translocation in fibroblasts of patient with Gaucher disease assessed as co-localization of LAMP-1 in lysosomes at 1 uM after 5 days by laser scanning confocal microscopic analysis. The method in brief:
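Gaucher patient fibroblasts on chamber slides, treated 5 days with compound. Cells fixed in 3% paraformaldehyde and permeabilized with 0.1% Triton-X. Stained with anti-LAMP-1 (1:100) and anti-GCase R386 (1:500), then Alexa-488/555 secondaries and DAPI. Imaged by confocal laser scanning at identical laser settings; collapsed z-stacks.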

Data set [5] concerns the target T1, Lysosomal acid glucosylceramidase. The data set is described as follows: Inhibition of glucocerebrosidase N370S mutant in spleen homogenates of patient with Gaucher disease using resorufin-beta-D-glucopyranoside as substrate after 60 mins fluorescence assay. The class given is tissue-based.
A short description of data set [6]: Plasma concentration in C57BL/6 mouse at 30 mg/kg, ip after 0.25 hrs. The class given is ADME, organism-based. Details: dose 30 mg/kg, route intraperitoneal. The method in brief: (§2)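 Male C57BL/6 mice (20-21 g), single IP dose of 30 mg/kg at 3 mg/mL, 10 mL/kg, in 5% DMAC/5% Solutol HS 15/90% 10 mM pH 7.4 phosphate buffer; n=3 per time point. Retro-orbital blood into K2EDTA under isoflurane, pre-dose to 24 h. Plasma protein-precipitated with acetonitrile containing testosterone internal standard; LC-MS/MS positive ESI MRM; calibration 1.00-10000 ng/mL.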

In data set [7] the test system is Mus musculus. The data set is described as follows: Tmax in C57BL/6 mouse at 30 mg/kg, ip after 24 hrs. Type of data set: ADME, organism-based. The settings on record: in vivo. On the set-up: dose 30 mg/kg, route intraperitoneal. The method in brief:
as §2

Data set [8] can be described thus: Plasma concentration in C57BL/6 mouse at 30 mg/kg, ip after 1 hr. Type of data set: ADME, organism-based. Details: dose 30 mg/kg, route intraperitoneal. The method in brief:
as §2

Data set [9] in a line: Plasma concentration in C57BL/6 mouse at 30 mg/kg, ip after 8 hrs. Type of data set: ADME, organism-based. On the set-up: dose 30 mg/kg, route intraperitoneal. The essentials:
as §2

Data set [10] in a line: Plasma concentration in C57BL/6 mouse at 30 mg/kg, ip after 2 hrs. Type of data set: ADME, organism-based. On the set-up: dose 30 mg/kg, route intraperitoneal. The essentials:
as §2

A short description of data set [11]: Plasma concentration in C57BL/6 mouse at 30 mg/kg, ip after 0.5 hrs. The class given is ADME, organism-based. On the set-up: dose 30 mg/kg, route intraperitoneal. The method in brief:
as §2

Data set [12] can be described thus: Plasma concentration in C57BL/6 mouse at 30 mg/kg, ip after 0.083 hrs. Type of data set: ADME, organism-based. On the set-up: dose 30 mg/kg, route intraperitoneal. The essentials: as §2
Data set [13] deals with Mus musculus. The data set can be described thus: AUClast in C57BL/6 mouse at 30 mg/kg, ip after 24 hrs. Type of data set: ADME, organism-based, Plasma. On the set-up: time < 24 hr, dose 30 mg/kg, route intraperitoneal. The note with it: in vivo. The method in brief: as §2
Data set [14] concerns Mus musculus. The data set is described as follows: Half life in C57BL/6 mouse at 30 mg/kg, ip after 24 hrs. On the set-up: dose 30 mg/kg, route intraperitoneal. Type of data set: ADME, organism-based. The note with it: in vivo. The essentials: as §2
Data set [15] deals with Mus musculus. The data set is described as follows: AUC (infinity) in C57BL/6 mouse at 30 mg/kg, ip after 24 hrs. The note with it: in vivo. Type of data set: ADME, organism-based, Plasma. Details: time infinity, dose 30 mg/kg, route intraperitoneal. The method in brief:
as §2

Data set [16] in a line: Plasma concentration in C57BL/6 mouse at 30 mg/kg, ip after 4 hrs. The class given is ADME, organism-based. Details: dose 30 mg/kg, route intraperitoneal. The essentials:
as §2

The nature of data set [17]: Plasma concentration in C57BL/6 mouse at 30 mg/kg, ip after 12 hrs. Type of data set: ADME, organism-based. On the set-up: dose 30 mg/kg, route intraperitoneal. The essentials:
as §2

Data set [18] concerns Mus musculus. The data set is described as follows: Cmax in C57BL/6 mouse at 30 mg/kg, ip after 24 hrs. The class given is ADME, organism-based. On the set-up: dose 30 mg/kg, route intraperitoneal. The note with it: in vivo. The method in brief:
as §2

Data set [19] in a line: Plasma concentration in C57BL/6 mouse at 30 mg/kg, ip after 24 hrs. Details: dose 30 mg/kg, route intraperitoneal. The class given is ADME, organism-based. The essentials:
as §2

The source made the active and inactive calls. No cut-off for these calls is given here.

Sequence of Somatostatin receptor type 4 (P31391 whole entry): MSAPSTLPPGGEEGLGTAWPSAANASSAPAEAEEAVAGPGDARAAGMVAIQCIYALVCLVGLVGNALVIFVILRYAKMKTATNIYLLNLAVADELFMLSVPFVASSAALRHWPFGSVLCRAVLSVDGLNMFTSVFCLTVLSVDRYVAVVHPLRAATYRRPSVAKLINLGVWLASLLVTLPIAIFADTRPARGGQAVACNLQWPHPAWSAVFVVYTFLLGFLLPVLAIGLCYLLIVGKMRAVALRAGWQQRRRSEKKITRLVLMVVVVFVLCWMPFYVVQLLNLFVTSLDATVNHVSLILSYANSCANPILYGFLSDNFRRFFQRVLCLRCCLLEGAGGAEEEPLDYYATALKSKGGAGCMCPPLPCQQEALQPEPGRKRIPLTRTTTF

Broadly, the IC50 is the concentration that gives 50% inhibition. A low value points to inhibition by little substance. `O=C(NCCCc1cnc[nH]1)NCCCN(Cc1ccc(Cl)cc1)c1ccc(Br)cn1` registered an IC50 in data set [1] of 1000 nM. That is a single-digit micromolar value.
Still for that read-out and setting: with `S=C(NCCCc1c[nH]cn1)NCCCN(Cc1ccc(Cl)cc1)c1ccc(Br)cn1` the figure was 1200 nM; with `CCCCN(CCCNC(=S)NCCCc1c[nH]cn1)c1ccc(Br)cn1`, 8200 nM.
Molecule `S=C(NCCCc1c[nH]cn1)NCCCN(Cc1ccc(Cl)c(Cl)c1)c1ccccn1` came in with an IC50 in [1] of 7300 nM.
The same measure, in the same setting: for `S=C(NCCCc1cnc[nH]1)NCCCN(CCc1ccccc1)c1ccc(Br)cn1` the value was 2800 nM.
As for `CCCCNC(=S)NCCCN(Cc1ccc(Cl)c(Cl)c1)c1ccc(Br)cn1`, the inhibition entry in [2] is “inactive”.
`S=C(NCCCc1c[nH]cn1)NCCN(Cc1ccc(Cl)c(Cl)c1)c1ccc(Br)cn1` registered a half-maximal inhibitory concentration (IC50) in data set [1] of 2100 nM.
On to `CC(=O)NCCCNC(=S)NCCCN(Cc1ccc(Cl)cc1)c1ccc(Br)cn1`, for which the inhibition result in [2] is “inactive”.
As for `S=C(NCCCc1cnc[nH]1)NCCCN(Cc1ccc(Cl)cc1)c1cc(-c2ccccc2)ccn1`, it took 4000 nM to reach half-maximal inhibition in data set [1] (IC50).
On the same count and under the same terms, for `S=C(NCCCc1cnc[nH]1)NCCCN(CCc1ccc(Cl)cc1)c1ccc(Br)cn1` the value was 2000 nM; for `S=C(NCCCc1c[nH]cn1)NCCCN(Cc1ccccc1)c1ccc(Br)cn1`, 5800 nM.
In general, Ki refers to the equilibrium dissociation constant of an inhibitor or competing ligand from its target. Low readings indicate tighter binding, high ones weaker binding. `CN(CCCN(Cc1ccc(Cl)cc1)c1ccc(Br)cn1)C(=S)NCCCc1cnc[nH]1`: the inhibitory constant (Ki) in data set [3] was 19 nM. In data set [1], this molecule displayed an IC50 of 2800 nM.
On to `OC[C@H]1CNC[C@@H](O)[C@@H]1O`, for which the outcome in [4] was Active.
With `NCCCNC(=S)NCCCN(Cc1ccc(Cl)cc1)c1ccc(Br)cn1`, in [1], the half-inhibitory concentration (IC50) was 45000 nM.
On the same count and under the same terms, for `S=C(NCCCCN(Cc1ccc(Cl)cc1)c1ccc(Br)cn1)NCCCc1cnc[nH]1` the value was 800 nM.
On to `S=C(NCCCc1cnc[nH]1)NCCCN(Cc1ccc(Cl)cc1)c1ccc(Br)cc1`, for which the affinity in [3], expressed as Ki, was 160 nM. The outcome in data set [4] was Active. In data set [1], this molecule registered an IC50 of 1300 nM.
The term Tmax denotes the time from dosing to the highest level. As a reminder, the AUC is the area under the concentration-time curve, a measure of exposure. One may read the Cmax as the maximum level reached in the sampled fluid or tissue. As for `S=C(NCCCc1c[nH]cn1)NCCCN(Cc1ccc(Cl)c(Cl)c1)c1ccc(Br)cn1`, the 50% inhibitory concentration (IC50) was found to be 580 nM in [5] and 600 nM in data set [1]. In data set [6], this molecule registered a concentration at 0.25 h of 4.24 µM. Besides, the Tmax in [7] amounted to 1 h. For the same molecule, in data set [8], the concentration at 1 h was determined as 6.39 µM. In addition, in [9], the concentration at 8 h worked out at 1.35 µM. In [10], the concentration at 2 h was found to be 6.17 µM. For the same molecule, in data set [4], the outcome was Active. For the same molecule, in data set [11], the concentration at 0.5 h stood at 4.84 µM. The molecule also returned a concentration at 0.083 h in [12] of 3.03 µM. This molecule gave an AUClast in data set [13] of 20600 ng·h/mL. This molecule came in with a t1/2 in data set [14] of 2.57 h. The molecule further yielded an AUC in [15] of 20700 ng·h/mL. For the same molecule, the concentration at 4 h in [16] is 4.29 µM. The same molecule yielded a concentration at 12 h in data set [17] of 0.2 µM. Moreover, in [18], the Cmax worked out at 3553 ng/mL. Moreover, the concentration at 24 h in [19] was found to be 0.02 µM.
As for `CN(CCCc1cnc[nH]1)C(=S)NCCCN(Cc1ccc(Cl)cc1)c1ccc(Br)cn1`, the inhibitory constant (Ki) in data set [3] was 26 nM. Also, in [1], 18000 nM corresponded to half-maximal inhibition (IC50).
Regarding `S=C(NCCCc1cnc[nH]1)NCCCN(Cc1ccc(Cl)cc1)c1ccc(-c2ccccc2)cn1`, the concentration for half-maximal inhibition (IC50) in [1] was found to be 1300 nM.
On the same count and under the same terms, with `O=C(NCCCc1c[nH]cn1)NCCCN(Cc1ccc(Cl)c(Cl)c1)c1ccc(Br)cn1` the figure was 600 nM.
Turning to `S=C(NCCCN(Cc1ccc(Cl)c(Cl)c1)c1ccc(Br)cn1)NCCc1c[nH]cn1`, inhibition in data set [1] was half-maximal at 18300 nM (IC50).
Turning to `S=C(NCCCNc1ccc(Br)cn1)NCCCc1c[nH]cn1`, in data set [3], the affinity, expressed as Ki, was 690 nM. The same molecule displayed a half-inhibitory concentration (IC50) in data set [1] of 46000 nM.
